Source: ChEMBL document CHEMBL1123614, “Effects of [(N-alkyl-1,3-dioxo-1H,3H-isoindolin-5-yl)oxy]alkanoic acids, [(N-alkyl-1-oxo-1H,3H-isoindolin-5-yl)oxy]butanoic acids, and related derivatives on chloride influx in primary astroglial cultures” (J Med Chem, 1987)

Species: Rattus norvegicus
Experiment: Reduction of Astrocyte intracellular chloride concentration at 0.01 mM.
Type: functional, organism-based
Details: not given
In short: (§1)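 Primary rat astrocyte cultures (1–4-day-old Sprague-Dawley pups, oligodendrocytes not removed, >90% astrocytes) grown 3–5 weeks in serum BME. Cells equilibrated 60 min at 37 °C in chloride-HCO3 Hepes medium. Cells washed with ice-cold 0.32 M sucrose. Counts, minus time-0 background, normalized to Lowry protein. Reported as % of vehicle control ± SD, n = 4.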

Row | Compound | Concentration [%]
1 | CCN1Cc2cc(OCCCC(=O)O)ccc2C1=O | 109

Species: Rattus norvegicus
Experiment: Reduction of Astrocyte intracellular chloride concentration at 0.05 mM; No data.
Type: functional, organism-based
Details: not given
In short: as §1

Row | Compound | Concentration [%]
2 | CCN1Cc2cc(OCCCC(=O)O)ccc2C1=O | 93

Species: Rattus norvegicus
Experiment: Reduction of Astrocyte intracellular chloride concentration at 0.1 mM.
Type: functional, organism-based
Details: not given
In short: as §1

Row | Compound | Concentration [%]
3 | C=C(CC)C(=O)c1ccc(OCC(=O)O)c(Cl)c1Cl | 78
4 | O=C(O)COc1ccc2c(c1)C(=O)N(C1CCCCC1)C2=O | 94
5 | NS(=O)(=O)c1cc(C(=O)O)c(NCc2ccco2)cc1Cl | 79
6 | CCCN1C(=O)c2ccc(OCC(=O)O)cc2C1=O | 103
7 | CCCCN1C(=O)c2cc(OCCCC(=O)O)c(Cl)c(Cl)c2C1=O | 86
8 | O=C(O)CCCOc1ccc(C(=O)NC2CCCC2)cc1Br | 74
9 | O=C(O)CCCOc1ccc2c(c1)C(=O)N(C1CCCC1)C2=O | 101
10 | O=C(O)CCCOc1ccc2c(c1)C(=O)N(C1CCCCC1)C2=O | 105
11 | O=C(O)CCCOc1ccc2c(c1)C(=O)NC2=O | 93
12 | O=C(O)CCCOc1cc2c(c(Cl)c1Cl)C(=O)N(C1CCCC1)C2=O | 97
13 | CCN1Cc2cc(OCCCC(=O)O)ccc2C1=O | 67
14 | CN(C(=O)c1ccc(OCCCC(=O)O)c(Cl)c1Cl)C1CCCC1 | 79
15 | CCN1C(=O)c2ccc(OCCCC(=O)O)cc2C1=O | 104
16 | CN1C(=O)c2cc(OCCCC(=O)O)c(Cl)c(Cl)c2C1=O | 91
17 | CCCCN1C(=O)c2cc(Cl)c(OCCCC(=O)O)cc2C1=O | 95
18 | O=C(O)CCCOc1cc2c(cc1Cl)C(=O)N(C1CCCC1)C2 | 115
19 | CN1Cc2cc(OCCCC(=O)O)ccc2C1=O | 84

Row | Compound | Concentration [%]
20 | O=C(O)CCCOc1c(Cl)cc2c(c1Cl)C(=O)N(C1CCCC1)C2=O | 94
21 | O=C(O)CCCOc1ccc(C(=O)NC2CCCC2)c(Cl)c1Cl | 93
22 | CCCCCCN1C(=O)c2ccc(OCCCC(=O)O)cc2C1=O | 109
23 | O=C(O)COc1ccc2c(c1)C(=O)N(C1CCCC1)C2=O | 91
24 | O=C(O)CCCOc1ccc2c(c1)C(=O)N(CCCO)C2=O | 75
25 | CCCCN1Cc2cc(OCCCC(=O)O)ccc2C1=O | 97
26 | O=C(O)CCCOc1cc2c(cc1Cl)C(=O)N(C1CCCC1)C2=O | 111
27 | O=C(O)CCCOc1ccc2c(c1Cl)C(=O)N(C1CCCC1)C2=O | 107
28 | CN1C(=O)c2ccc(OCCCC(=O)O)cc2C1=O | 90
29 | CCCN1Cc2cc(OCCCC(=O)O)ccc2C1=O | 98
30 | CCN1C(=O)c2cc(OCCCC(=O)O)c(Cl)c(Cl)c2C1=O | 103
31 | CCCN1C(=O)c2cc(OCCCC(=O)O)c(Cl)c(Cl)c2C1=O | 74
32 | O=C(O)CCCOc1ccc(C(=O)NC2CCCC2)cc1Cl | 83
33 | CCCN1C(=O)c2ccc(OCCCC(=O)O)cc2C1=O | 67
34 | CCCCN1C(=O)c2ccc(OCCCC(=O)O)cc2C1=O | 88
35 | O=C(O)CCCOc1ccc2c(c1)C(=O)N(CCCCO)C2=O | 106
36 | CCCCCN1C(=O)c2ccc(OCCCC(=O)O)cc2C1=O | 85

Species: Rattus norvegicus
Experiment: Reduction of Astrocyte intracellular chloride concentration at 0.05 mM.
Type: functional, organism-based
Details: 0.05 mM
In short: as §1

Row | Compound | Concentration [%]
37 | O=C(O)COc1ccc2c(c1)C(=O)N(C1CCCCC1)C2=O | 87
38 | CCCN1C(=O)c2ccc(OCC(=O)O)cc2C1=O | 110
39 | O=C(O)CCCOc1ccc2c(c1)C(=O)NC2=O | 88
40 | CCN1C(=O)c2ccc(OCCCC(=O)O)cc2C1=O | 76
41 | O=C(O)CCCOc1ccc(C(=O)NC2CCCC2)c(Cl)c1Cl | 78
42 | O=C(O)COc1ccc2c(c1)C(=O)N(C1CCCC1)C2=O | 92
43 | O=C(O)CCCOc1ccc2c(c1)C(=O)N(CCCO)C2=O | 83
44 | CCCCN1Cc2cc(OCCCC(=O)O)ccc2C1=O | 76
45 | CN1C(=O)c2ccc(OCCCC(=O)O)cc2C1=O | 118
46 | CCCN1Cc2cc(OCCCC(=O)O)ccc2C1=O | 76
47 | CCCN1C(=O)c2ccc(OCCCC(=O)O)cc2C1=O | 80
48 | CCCCN1C(=O)c2ccc(OCCCC(=O)O)cc2C1=O | 69
49 | O=C(O)CCCOc1ccc2c(c1)C(=O)N(CCCCO)C2=O | 101
50 | CCCCCN1C(=O)c2ccc(OCCCC(=O)O)cc2C1=O | 77

Same assay, conditions: 0.5 mM, in the assay text read “0.5 mM” for “0.05 mM”

Row | Compound | Concentration [%]
51 | CCCCN1C(=O)c2cc(OCCCC(=O)O)c(Cl)c(Cl)c2C1=O | 74
52 | CCN1Cc2cc(OCCCC(=O)O)ccc2C1=O | 67
53 | CCCCN1C(=O)c2cc(Cl)c(OCCCC(=O)O)cc2C1=O | 81
54 | CCCCCCN1C(=O)c2ccc(OCCCC(=O)O)cc2C1=O | 118
55 | CCN1C(=O)c2cc(OCCCC(=O)O)c(Cl)c(Cl)c2C1=O | 83
56 | CCCN1C(=O)c2cc(OCCCC(=O)O)c(Cl)c(Cl)c2C1=O | 89

Species: Rattus norvegicus
Experiment: Reduction of Astrocyte intracellular chloride concentration at 1 mM.
Type: functional, organism-based
Details: not given
In short: as §1

Row | Compound | Concentration [%]
57 | NS(=O)(=O)c1cc(C(=O)O)c(NCc2ccco2)cc1Cl | 21
58 | CCN1Cc2cc(OCCCC(=O)O)ccc2C1=O | 57
